According to ChEMBL document CHEMBL3259728, “Design, synthesis and biological evaluation of some novel substituted quinazolines as antitumor agents” (2014):

Tests used:
Assay type in all cases: functional
[1] = Growth inhibition of human BT549 cells at 10 uM after 48 hrs by SRB assay; details: BT-549, 48 h, read-out: GI
How it was run: (§1)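 NCI primary one-dose screen. A single concentration of 10^-5 M was added to the cell culture, followed by 48 h incubation and an SRB protein-dye endpoint read spectrophotometrically. Results are growth percentage relative to untreated control cells, reported as % growth inhibition.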

[2] = Growth inhibition of human Hs578T cells at 10 uM after 48 hrs by SRB assay; details: Hs-578T, read-out: GI
How it was run: (§2)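 NCI-60 primary one-dose screen run at the US NCI, with human tumour lines from nine cancer types. Compound added once at 10^-5 M, followed by 48 h incubation. End point was sulforhodamine B protein staining read spectrophotometrically. Result given as percent growth of treated cells against untreated controls, reported as % growth inhibition.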

MDA-MB-231 = experiment: Growth inhibition of human MDA-MB-231 cells at 10 uM after 48 hrs by SRB assay; details: MDA-MB-231, 48 h, read-out: GI; how it was run: as §2
MCF7 = experiment: Growth inhibition of human MCF7 cells at 10 uM after 48 hrs by SRB assay; details: MCF7, 48 h, read-out: GI; how it was run: as §2
DU-145 = experiment: Growth inhibition of human DU145 cells at 10 uM after 48 hrs by SRB assay; details: DU-145, 48 h, read-out: GI; how it was run: as §2
PC-3 = experiment: Growth inhibition of human PC3 cells at 10 uM after 48 hrs by SRB assay; details: PC-3, 48 h, read-out: GI; how it was run: as §2
[3] = Growth inhibition of human UO31 cells at 10 uM after 48 hrs by SRB assay; details: UO-31, 48 h, read-out: GI; how it was run: as §2
SN12C = experiment: Growth inhibition of human SN12C cells at 10 uM after 48 hrs by SRB assay; details: read-out: GI; how it was run: as §2
[4] = Growth inhibition of human RXF393 cells at 10 uM after 48 hrs by SRB assay; details: RXF 393, 48 h, read-out: GI; how it was run: as §2
786-0 = experiment: Growth inhibition of human 786-0 cells at 10 uM after 48 hrs by SRB assay; details: 786-0, 48 h, read-out: GI; how it was run: as §1
[5] = Growth inhibition of human NCI-ADR-RES cells at 10 uM after 48 hrs by SRB assay; details: read-out: GI; how it was run: as §2
[6] = Growth inhibition of human OVCAR5 cells at 10 uM after 48 hrs by SRB assay; details: OVCAR-5, 48 h, read-out: GI; how it was run: as §2
[7] = Growth inhibition of human OVCAR3 cells at 10 uM after 48 hrs by SRB assay; details: OVCAR-3, 48 h, read-out: GI; how it was run: as §2
IGROV-1 = experiment: Growth inhibition of human IGROV1 cells at 10 uM after 48 hrs by SRB assay; details: IGROV-1, 48 h, read-out: GI; how it was run: as §2
SK-MEL-5 = experiment: Growth inhibition of human SK-MEL-5 cells at 10 uM after 48 hrs by SRB assay; details: SK-MEL-5, 48 h, read-out: GI; how it was run: as §2
MDA-MB-435 = experiment: Growth inhibition of human MDA-MB-435 cells at 10 uM after 48 hrs by SRB assay; details: MDA-MB-435, 48 h, read-out: GI; how it was run: as §2
M14 = experiment: Growth inhibition of human M14 cells at 10 uM after 48 hrs by SRB assay; details: M14, 48 h, read-out: GI; how it was run: as §2
Malme-3M = experiment: Growth inhibition of human MALME-3M cells at 10 uM after 48 hrs by SRB assay; details: read-out: GI; how it was run: as §2
U-251 = experiment: Growth inhibition of human U251 cells at 10 uM after 48 hrs by SRB assay; details: U-251, 48 h, read-out: GI; how it was run: as §2
SNB-75 = experiment: Growth inhibition of human SNB75 cells at 10 uM after 48 hrs by SRB assay; details: SNB-75, 48 h, read-out: GI; how it was run: as §2
SNB-19 = experiment: Growth inhibition of human SNB19 cells at 10 uM after 48 hrs by SRB assay; details: SNB-19, 48 h, read-out: GI; how it was run: as §2
[8] = Growth inhibition of human SF539 cells at 10 uM after 48 hrs by SRB assay; details: SF-539, 48 h, read-out: GI; how it was run: as §2
SW-620 = experiment: Growth inhibition of human SW620 cells at 10 uM after 48 hrs by SRB assay; details: SW-620, 48 h, read-out: GI; how it was run: as §2
KM12 = experiment: Growth inhibition of human KM12 cells at 10 uM after 48 hrs by SRB assay; details: KM12, 48 h, read-out: GI; how it was run: as §2
HT-29 = experiment: Growth inhibition of human HT-29 cells at 10 uM after 48 hrs by SRB assay; details: HT-29, 48 h, read-out: GI; how it was run: as §2
COLO 205 = experiment: Growth inhibition of human COLO205 cells at 10 uM after 48 hrs by SRB assay; details: COLO 205, 48 h, read-out: GI; how it was run: as §1
NCI-H522 = experiment: Growth inhibition of human NCI-H522 cells at 10 uM after 48 hrs by SRB assay; details: NCI-H522, 48 h, read-out: GI; how it was run: as §2
NCI-H322M = experiment: Growth inhibition of human NCI-H322M cells at 10 uM after 48 hrs by SRB assay; details: read-out: GI; how it was run: as §2
NCI-H23 = experiment: Growth inhibition of human NCI-H23 cells at 10 uM after 48 hrs by SRB assay; details: NCI-H23, 48 h, read-out: GI; how it was run: as §2
[9] = Growth inhibition of human HOP92 cells at 10 uM after 48 hrs by SRB assay; details: HOP-92, 48 h, read-out: GI; how it was run: as §2
NCI-H226 = experiment: Growth inhibition of human NCI-H226 cells at 10 uM after 48 hrs by SRB assay; details: NCI-H226, 48 h, read-out: GI; how it was run: as §2
HOP-62 = experiment: Growth inhibition of human HOP62 cells at 10 uM after 48 hrs by SRB assay; details: HOP-62, 48 h, read-out: GI; how it was run: as §2
[10] = Growth inhibition of human EKVX cells at 10 uM after 48 hrs by SRB assay; details: read-out: GI; how it was run: as §2
SR = experiment: Growth inhibition of human SR cells at 10 uM after 48 hrs by SRB assay; details: read-out: GI; how it was run: as §2
CCRF-CEM = experiment: Growth inhibition of human CCRF-CEM cells at 10 uM after 48 hrs by SRB assay; details: read-out: GI; how it was run: as §1
[11] = Growth inhibition of human OVCAR8 cells at 10 uM after 48 hrs by SRB assay; details: OVCAR-8, 48 h, read-out: GI; how it was run: as §2
SK-MEL-28 = experiment: Growth inhibition of human SK-MEL-28 cells at 10 uM after 48 hrs by SRB assay; details: SK-MEL-28, 48 h, read-out: GI; how it was run: as §2
T47D = experiment: Growth inhibition of human T47D cells at 10 uM after 48 hrs by SRB assay; details: read-out: GI; how it was run: as §2
[12] = Growth inhibition of human HCT15 cells at 10 uM after 48 hrs by SRB assay; details: HCT-15, 48 h, read-out: GI; how it was run: as §2

SMILES: Cc1ccc(-c2nc3ccc(Cl)cc3c(=O)n2NC(=O)CN)cc1
- inhibition of growth at 10 µM [1]: < 10%
- inhibition of growth at 10 µM [2]: < 10%
- inhibition of growth at 10 µM (MDA-MB-231): < 10%
- inhibition of growth at 10 µM (MCF7): 12%
- inhibition of growth at 10 µM (DU-145): < 10%
- inhibition of growth at 10 µM (PC-3): < 10%
- inhibition of growth at 10 µM [3]: 11%
- inhibition of growth at 10 µM (SN12C): < 10%
- inhibition of growth at 10 µM [4]: < 10%
- inhibition of growth at 10 µM (786-0): < 10%
- inhibition of growth at 10 µM [5]: < 10%
- inhibition of growth at 10 µM [6]: 11%
- inhibition of growth at 10 µM [7]: < 10%
- inhibition of growth at 10 µM (IGROV-1): < 10%
- inhibition of growth at 10 µM (SK-MEL-5): < 10%
- inhibition of growth at 10 µM (MDA-MB-435): < 10%
- inhibition of growth at 10 µM (M14): 11%
- inhibition of growth at 10 µM (Malme-3M): < 10%
- inhibition of growth at 10 µM (U-251): < 10%
- inhibition of growth at 10 µM (SNB-75): 15%
- inhibition of growth at 10 µM (SNB-19): < 10%
- inhibition of growth at 10 µM [8]: 15%
- inhibition of growth at 10 µM (SW-620): < 10%
- inhibition of growth at 10 µM (KM12): < 10%
- inhibition of growth at 10 µM (HT-29): 12%
- inhibition of growth at 10 µM (COLO 205): < 10%
- inhibition of growth at 10 µM (NCI-H522): < 10%
- inhibition of growth at 10 µM (NCI-H322M): < 10%
- inhibition of growth at 10 µM (NCI-H23): < 10%
- inhibition of growth at 10 µM [9]: < 10%
- inhibition of growth at 10 µM (NCI-H226): 11%
- inhibition of growth at 10 µM (HOP-62): 15%
- inhibition of growth at 10 µM [10]: 22%
- inhibition of growth at 10 µM (SR): < 10%
- inhibition of growth at 10 µM (CCRF-CEM): 14%
- inhibition of growth at 10 µM [11]: < 10%
- inhibition of growth at 10 µM (SK-MEL-28): < 10%

SMILES: Cc1ccc(-c2nc3ccc(Cl)cc3c(=O)n2/N=C/c2ccccc2)cc1
- inhibition of growth at 10 µM (T47D): 25%
- inhibition of growth at 10 µM [1]: < 10%
- inhibition of growth at 10 µM [2]: 44%
- inhibition of growth at 10 µM (MDA-MB-231): 41%
- inhibition of growth at 10 µM (MCF7): 20%
- inhibition of growth at 10 µM (DU-145): 27%
- inhibition of growth at 10 µM (PC-3): 30%
- inhibition of growth at 10 µM [3]: 33%
- inhibition of growth at 10 µM (SN12C): 32%
- inhibition of growth at 10 µM [4]: < 10%
- inhibition of growth at 10 µM (786-0): 30%
- inhibition of growth at 10 µM [5]: 30%
- inhibition of growth at 10 µM [6]: 18%
- inhibition of growth at 10 µM [7]: 42%
- inhibition of growth at 10 µM (IGROV-1): 43%
- inhibition of growth at 10 µM (SK-MEL-5): < 10%
- inhibition of growth at 10 µM (MDA-MB-435): 34%
- inhibition of growth at 10 µM (M14): 29%
- inhibition of growth at 10 µM (Malme-3M): 35%
- inhibition of growth at 10 µM (U-251): 88%
- inhibition of growth at 10 µM (SNB-75): 74%
- inhibition of growth at 10 µM (SNB-19): 25%
- inhibition of growth at 10 µM [8]: 22%
- inhibition of growth at 10 µM (SW-620): 23%
- inhibition of growth at 10 µM (KM12): 18%
- inhibition of growth at 10 µM (HT-29): 17%
- inhibition of growth at 10 µM [12]: 14%
- inhibition of growth at 10 µM (COLO 205): 34%
- inhibition of growth at 10 µM (NCI-H522): 52%
- inhibition of growth at 10 µM (NCI-H322M): 24%
- inhibition of growth at 10 µM (NCI-H23): 11%
- inhibition of growth at 10 µM (NCI-H226): 14%
- inhibition of growth at 10 µM (HOP-62): 98%
- inhibition of growth at 10 µM [10]: 40%
- inhibition of growth at 10 µM (SR): 20%
- inhibition of growth at 10 µM (CCRF-CEM): < 10%
- inhibition of growth at 10 µM [11]: 73%
- inhibition of growth at 10 µM (SK-MEL-28): < 10%
